Measured values published in ChEMBL document CHEMBL1150238, “Podophyllotoxin directly binds a hinge domain in E2 of HPV and inhibits an E2/E7 interaction in vitro” (Bioorg Med Chem, 2008).
Activity calls are given as the source filed them. The rule behind the calls is not given here.

Legend:
[1] = Cytotoxicity against mouse L210 cells after 48 hrs; type: functional, cell-based; conditions: L210, 48 h
Method in brief: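 Cells seeded at 1.0 × 10⁴ per 100 µL and preincubated 24 h at 37 °C, 5% CO2. They were then exposed to graded compound concentrations for 48 h. WST-8 reagent added for 4 h, and absorbance read at 450 nm.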

Regulatory protein E2 [2] = target: T1, Regulatory protein E2 (Human papillomavirus type 1a, UniProt P03118); assay: Binding affinity to HPV1a recombinant E2 protein by surface plasmon resonance method
T1 sequence (P03118 whole entry): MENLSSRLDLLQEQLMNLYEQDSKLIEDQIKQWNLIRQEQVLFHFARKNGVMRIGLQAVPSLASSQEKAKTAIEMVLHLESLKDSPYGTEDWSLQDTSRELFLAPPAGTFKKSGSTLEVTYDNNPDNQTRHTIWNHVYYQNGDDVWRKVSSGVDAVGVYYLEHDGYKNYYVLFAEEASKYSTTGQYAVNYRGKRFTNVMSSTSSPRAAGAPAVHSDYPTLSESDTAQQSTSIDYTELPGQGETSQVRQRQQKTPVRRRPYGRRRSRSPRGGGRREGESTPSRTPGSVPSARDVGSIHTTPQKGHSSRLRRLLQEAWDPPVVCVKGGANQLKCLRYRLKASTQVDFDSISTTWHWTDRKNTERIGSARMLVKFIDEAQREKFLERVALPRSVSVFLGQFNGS
Method in brief: (§1)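 E2 proteins (full-length and HPV 1a domain constructs, FLAG-tagged) expressed in E. coli with 1 mM IPTG induction for 3 h and purified by FPLC. Proteins amine-coupled to sensor chip (EDC/NHS activation, 10 mM acetate pH 4.0–6.0, ethanolamine block). PT flowed at various concentrations in PBS pH 7.4, 0.005% Tween20, 5% glycerol, 5% DMSO, 20–30 µL/min, 25 °C. Reference flow cell subtracted, KD derived; replicates over two times.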

[3] = target: T2, Regulatory protein E2 (Human papillomavirus type 1a) (UniProt P03118); assay: Inhibition of HPV1a E2-E7 protein interaction at 250 uM assessed as rate of E2 binding to E7 protein by surface plasmon resonance method; design: scale not given: the % may be the effect or the level left
T2 sequence (whole entry): T1 sequence (P03118 whole entry)
Method in brief: (§2)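 SPR competition format: E2 protein at 0.1 µM was mixed with PT in 5% DMSO and injected at 30 µL/min, 25 °C. Bound E2 amount was compared at 115 s after injection. Buffer alone and PT without E2 served as sensorgram controls.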

Regulatory protein E2 [4] = target: T1, Regulatory protein E2; assay: Binding affinity to HPV1a recombinant E2 protein activator domain by surface plasmon resonance assay; method in brief: as §1
Regulatory protein E2 [5] = target: T1, Regulatory protein E2; assay: Binding affinity to HPV1a recombinant E2 protein hinge domain by surface plasmon resonance assay; method in brief: as §1
Regulatory protein E2 [6] = target: T1, Regulatory protein E2; assay: Binding affinity to HPV1a recombinant E2 protein DNA binding domain by surface plasmon resonance assay; method in brief: as §1
Regulatory protein E2 [7] = target: T3, Regulatory protein E2 (human papillomavirus 11, UniProt P04015); assay: Binding affinity to HPV11 recombinant E2 protein by surface plasmon resonance method; method in brief: as §1
T3 sequence (P04015 whole entry): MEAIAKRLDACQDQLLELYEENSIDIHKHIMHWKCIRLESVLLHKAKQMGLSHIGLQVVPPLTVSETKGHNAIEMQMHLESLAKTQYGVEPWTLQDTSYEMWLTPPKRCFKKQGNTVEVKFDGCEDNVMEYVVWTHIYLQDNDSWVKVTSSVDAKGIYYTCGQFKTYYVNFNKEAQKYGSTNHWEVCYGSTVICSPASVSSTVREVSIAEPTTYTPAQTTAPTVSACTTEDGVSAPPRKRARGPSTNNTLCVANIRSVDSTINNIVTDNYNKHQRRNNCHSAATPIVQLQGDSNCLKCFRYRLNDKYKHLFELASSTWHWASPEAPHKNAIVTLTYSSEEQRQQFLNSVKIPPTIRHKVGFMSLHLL

[8] = target: T2, Regulatory protein E2 (Human papillomavirus type 1a); assay: Inhibition of HPV1a E2-E7 protein interaction at 500 uM assessed as rate of E2 binding to E7 protein by surface plasmon resonance method; design: scale not given: the % may be the effect or the level left; method in brief: as §2
Regulatory protein E2 [9] = target: T4, Regulatory protein E2 (Human papillomavirus 16, UniProt P03120); assay: Binding affinity to HPV16 recombinant E2 protein by surface plasmon resonance method; method in brief: as §1
T4 sequence (P03120 whole entry): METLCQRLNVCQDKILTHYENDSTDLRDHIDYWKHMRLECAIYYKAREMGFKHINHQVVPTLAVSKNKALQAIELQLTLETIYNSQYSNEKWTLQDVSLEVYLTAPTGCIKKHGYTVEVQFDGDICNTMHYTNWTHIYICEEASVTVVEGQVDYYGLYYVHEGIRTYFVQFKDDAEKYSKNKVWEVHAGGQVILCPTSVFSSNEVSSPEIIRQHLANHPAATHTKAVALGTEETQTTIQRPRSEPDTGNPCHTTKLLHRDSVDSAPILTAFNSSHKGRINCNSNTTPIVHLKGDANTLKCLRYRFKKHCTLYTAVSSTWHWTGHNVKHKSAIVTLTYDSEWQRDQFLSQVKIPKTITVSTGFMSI

[10] = target: T2, Regulatory protein E2 (Human papillomavirus type 1a); assay: Inhibition of HPV1a recombinant E2 protein-DNA interaction by electron mobility shift assay

| SMILES | IC50 [1] [µM] | Kd (Regulatory protein E2 [2]) [µM] | Activity [3] [%] | Kd (Regulatory protein E2 [4]) [µM] | Kd (Regulatory protein E2 [5]) [µM] | Kd (Regulatory protein E2 [6]) [µM] | Kd (Regulatory protein E2 [7]) [µM] | Activity [8] [%] | Kd (Regulatory protein E2 [9]) [µM] | Activity [10] |
| --- | --- | --- | --- | --- | --- | --- | --- | --- | --- | --- |
| COc1cc([C@@H]2c3cc4c(cc3[C@H](OC(=O)CCCCCNC(=O)CCCC[C@@H]3SC[C@@H]5NC(=O)N[C@@H]53)[C@H]3COC(=O)[C@H]23)OCO4)cc(OC)c1OC | 0.4 |  |  |  |  |  |  |  |  |  |
| COc1cc([C@@H]2c3cc4c(cc3[C@@H](O[C@@H]3O[C@@H]5CO[C@@H](C)O[C@H]5[C@H](O)[C@H]3O)[C@H]3COC(=O)[C@H]23)OCO4)cc(OC)c1O [ETOPOSIDE] |  | 210 | 82 |  |  |  |  |  |  |  |
| COc1cc([C@@H]2c3cc4c(cc3[C@H](O)[C@H]3COC(=O)[C@H]23)OCO4)cc(OC)c1OC [PODOFILOX] | 0.007 | 24.1 | 60.6 | > 400 | 1.05 | > 400 | 20.1 | 49.1 | 70.5 | inactive |
